Drawing on BindingDB's records for doi:10.1021/jm970460b (University of Wisconsin-Milwaukee, 1998), this text covers Ki for 1 compound.

This experiment addresses Gamma-aminobutyric acid receptor subunit alpha-6/beta-3/gamma-2 (Homo sapiens, UniProt Q16445+P18507+P28472). The experiment is described as follows: Binding affinity measured using LtK- cell membranes expressing Gamma-aminobutyric acid A receptor alpha-6-beta-3-gamma-2. The essentials: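 Cells scraped, resuspended in 10 mM KH2PO4/100 mM KCl, pH 7.4. Incubation 1 h at 4 °C to equilibrium, filtration, scintillation counting. Ki from iterative least-squares fit, mean of two determinations.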

Chain of Gamma-aminobutyric acid receptor subunit alpha-6/beta-3/gamma-2 (Q16445 whole entry): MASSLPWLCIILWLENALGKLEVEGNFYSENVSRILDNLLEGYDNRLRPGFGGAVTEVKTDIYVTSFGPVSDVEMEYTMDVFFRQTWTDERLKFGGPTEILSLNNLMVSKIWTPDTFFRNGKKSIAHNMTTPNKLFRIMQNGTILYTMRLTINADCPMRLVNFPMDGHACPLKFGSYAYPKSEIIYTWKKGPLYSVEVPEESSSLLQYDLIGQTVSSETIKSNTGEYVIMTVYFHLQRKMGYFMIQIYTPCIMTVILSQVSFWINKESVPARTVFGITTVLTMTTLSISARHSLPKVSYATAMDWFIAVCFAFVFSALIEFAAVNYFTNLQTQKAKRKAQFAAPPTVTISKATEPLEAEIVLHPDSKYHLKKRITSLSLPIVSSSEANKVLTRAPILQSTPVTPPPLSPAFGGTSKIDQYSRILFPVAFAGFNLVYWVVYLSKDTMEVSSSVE
Chain of Gamma-aminobutyric acid receptor subunit alpha-6/beta-3/gamma-2 (P18507 as listed by the source): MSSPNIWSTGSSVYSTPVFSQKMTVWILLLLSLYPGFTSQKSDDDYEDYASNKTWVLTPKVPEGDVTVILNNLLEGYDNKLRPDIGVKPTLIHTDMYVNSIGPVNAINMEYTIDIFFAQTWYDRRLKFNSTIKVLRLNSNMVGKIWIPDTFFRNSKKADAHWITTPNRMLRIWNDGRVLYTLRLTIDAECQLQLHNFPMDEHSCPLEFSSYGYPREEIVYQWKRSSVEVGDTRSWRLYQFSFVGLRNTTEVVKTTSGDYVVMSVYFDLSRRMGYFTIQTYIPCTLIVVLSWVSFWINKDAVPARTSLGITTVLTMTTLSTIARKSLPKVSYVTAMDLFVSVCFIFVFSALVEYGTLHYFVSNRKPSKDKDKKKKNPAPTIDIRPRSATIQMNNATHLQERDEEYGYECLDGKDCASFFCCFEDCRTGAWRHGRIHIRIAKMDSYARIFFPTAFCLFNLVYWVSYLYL
Chain of Gamma-aminobutyric acid receptor subunit alpha-6/beta-3/gamma-2 (P28472 whole entry): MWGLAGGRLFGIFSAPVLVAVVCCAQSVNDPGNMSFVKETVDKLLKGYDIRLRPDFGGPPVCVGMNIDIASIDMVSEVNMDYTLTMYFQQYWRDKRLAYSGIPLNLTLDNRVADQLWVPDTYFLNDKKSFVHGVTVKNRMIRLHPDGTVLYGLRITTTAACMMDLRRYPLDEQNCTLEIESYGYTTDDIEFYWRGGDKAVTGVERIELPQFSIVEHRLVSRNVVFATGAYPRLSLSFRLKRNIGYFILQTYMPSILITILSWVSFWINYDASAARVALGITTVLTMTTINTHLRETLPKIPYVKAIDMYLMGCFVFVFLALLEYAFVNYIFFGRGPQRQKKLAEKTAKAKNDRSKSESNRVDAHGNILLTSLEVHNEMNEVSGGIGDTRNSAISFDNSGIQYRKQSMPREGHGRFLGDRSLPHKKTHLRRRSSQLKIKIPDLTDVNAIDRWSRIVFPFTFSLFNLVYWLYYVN

`CCOC(=O)c1[nH]cc2nc3ccc(OCc4ccccc4)cc3c-2c1COC` [6-Benzyloxy-4-methoxymethyl-9H-beta-carboline-3-carboxylic acid ethyl ester] returned an inhibition constant (Ki) of more than 1000 nM.

By Ki is commonly meant the dissociation constant of the complex between target and ligand, obtained from inhibition or displacement. High values mean lower affinity, low ones higher affinity.
